Source: ChEMBL document CHEMBL2069282, “Sugar-modified derivatives of cytostatic 7-(het)aryl-7-deazaadenosines: 2'-C-methylribonucleosides, 2'-deoxy-2'-fluoroarabinonucleosides, arabinonucleosides and 2'-deoxyribonucleosides” (Bioorg Med Chem, 2012)

Legend:
Hepatitis C virus [1] = assay: Antiviral activity against Hepatitis C virus subtype 1a replicons infected in human HuH7 cells assessed as reduction in viral RNA levels by Rt-PCR; format: functional, organism-based, Hepacivirus hominis; details: Huh-7
[2] = Toxicity against human HuH7 cells incubated for 3 days by CellTiter 96 AQueous One Solution cell proliferation assay; format: cell-based, Huh-7
Hepatitis C virus [3] = assay: Antiviral activity against Hepatitis C virus subtype 1b replicons infected in human HuH7 cells assessed as reduction in viral RNA levels by Rt-PCR; format: functional, organism-based, Hepacivirus hominis; details: genotype 1b, Huh-7
[4] = Selectivity index, ratio of CC50 for human HuH7 cells to EC50 for Hepatitis C virus subtype 1a replicons; format: toxicity, cell-based, Huh-7; details: read-out: Ratio CC50/EC50
[5] = Selectivity index, ratio of CC50 for human HuH7 cells to EC50 for Hepatitis C virus subtype 1b replicons; format: toxicity, cell-based, Huh-7; details: read-out: Ratio CC50/EC50
HL-60 = assay: Cytotoxicity against human HL60 cells incubated for 3 days by XTT assay; format: functional, cell-based; details: HL-60, 72 h
Summary of the method: (§1)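 Cell viability read by a metabolic XTT tetrazolium method after 3-day incubation of cells with compound. Values are from 2–4 independent experiments.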

[6] = Cytotoxicity against human HeLaS3 cells incubated for 3 days by XTT assay; format: functional, cell-based; details: HeLa S3, 72 h; summary of the method: as §1
CCRF-CEM = assay: Cytotoxicity against human CCRF-CEM cells incubated for 3 days by XTT assay; format: functional, cell-based; details: 72 h; summary of the method: as §1
HepG2 = assay: Cytotoxicity against human HepG2 cells incubated for 3 days by XTT assay; format: functional, cell-based; details: HepG2, 72 h; summary of the method: as §1
HCT-116 = assay: Cytostatic activity against human HCT116 cells incubated for 3 days by SRB assay; format: functional; details: HCT-116, 72 h
NCI-H23 = assay: Cytostatic activity against human NCI-H23 cells incubated for 3 days by SRB assay; format: functional; details: NCI-H23, 72 h
[7] = Cytostatic activity against human Hs578 cells incubated for 3 days by SRB assay; format: functional; details: Hs578, 72 h
DU-145 = assay: Cytostatic activity against human DU145 cells incubated for 3 days by SRB assay; format: functional; details: DU-145, 72 h

Row | SMILES | EC50 (Hepatitis C virus [1]) [µM] | EC50 (Hepatitis C virus [3]) [µM] | GI50 (HCT-116) [µM] | GI50 (NCI-H23) [µM] | GI50 (DU-145) [µM] | CC50 at 72 h [2] [µM] | selectivity ratio [4] | selectivity ratio [5] | IC50 (HL-60) [µM] | IC50 [6] [µM] | IC50 (CCRF-CEM) [µM] | IC50 (HepG2) [µM] | GI50 [7] [µM]
1 | C[C@@]1(O)[C@H](O)[C@@H](CO)O[C@H]1n1cc(-c2ccccc2)c2c(N)ncnc21 | 35.4 | 27.1 | – | – | – | > 44 | < 10 | < 10 | – | – | – | – | –
2 | Nc1ncnc2c1c(-c1ccoc1)cn2[C@@H]1O[C@H](CO)[C@@H](O)[C@@H]1O | 25.2 | 22.5 | – | – | – | > 44 | < 10 | < 10 | > 10 | 8.36 | 4.67 | 6.1 | –
3 | COc1ccc(-c2cn([C@@H]3O[C@H](CO)[C@@H](O)[C@@]3(C)O)c3ncnc(N)c23)cc1 | 12 | 9.44 | – | – | – | > 44 | < 10 | < 10 | – | – | – | – | –
4 | C[C@@]1(O)[C@H](O)[C@@H](CO)O[C@H]1n1cc(-c2cccc3ccccc23)c2c(N)ncnc21 | 24.7 | 24.1 | – | – | – | > 44 | < 10 | < 10 | – | – | – | – | –
5 | C[C@@]1(O)[C@H](O)[C@@H](CO)O[C@H]1n1cc(-c2ccco2)c2c(N)ncnc21 | – | 8.96 | > 10 | 6.08 | 8.89 | 49.6 | < 10 | < 10 | – | – | – | – | 9.05
6 | C[C@@]1(O)[C@H](O)[C@@H](CO)O[C@H]1n1cc(-c2cccs2)c2c(N)ncnc21 | – | 14.2 | – | – | – | 48.1 | < 10 | < 10 | – | – | – | – | –
7 | C[C@@]1(O)[C@H](O)[C@@H](CO)O[C@H]1n1cc(-c2ccoc2)c2c(N)ncnc21 | 18.3 | 12.3 | – | – | – | > 44 | < 10 | < 10 | – | – | – | – | –
8 | C[C@@]1(O)[C@H](O)[C@@H](CO)O[C@H]1n1cc(-c2ccsc2)c2c(N)ncnc21 | 36.3 | 15.5 | – | – | – | > 44 | < 10 | < 10 | – | – | – | – | –
9 | C[C@@]1(O)[C@H](O)[C@@H](CO)O[C@H]1n1cc(-c2cc3ccccc3o2)c2c(N)ncnc21 | 6.15 | 6.13 | – | – | – | 29.4 | < 10 | < 10 | > 10 | > 10 | 7.81 | – | –
10 | Nc1ncnc2c1c(-c1ccccc1)cn2[C@@H]1O[C@H](CO)[C@@H](O)[C@@H]1F | 26.4 | 43.5 | – | – | – | > 44 | < 10 | < 10 | – | – | – | – | –
11 | Nc1ncnc2c1c(-c1ccco1)cn2[C@@H]1O[C@H](CO)[C@@H](O)[C@@H]1F | 15.7 | 12.1 | > 10 | > 10 | 8.52 | > 44 | < 10 | < 10 | – | – | – | – | 8.49
12 | Nc1ncnc2c1c(-c1ccoc1)cn2[C@@H]1O[C@H](CO)[C@@H](O)[C@@H]1F | 37 | 17 | – | – | – | > 44 | < 10 | < 10 | – | – | – | – | –
13 | Nc1ncnc2c1c(-c1ccsc1)cn2[C@@H]1O[C@H](CO)[C@@H](O)[C@@H]1F | 10.9 | 10.8 | – | – | – | 24.4 | < 10 | < 10 | – | – | – | – | –
14 | Nc1ncnc2c1c(-c1cn[nH]c1)cn2[C@@H]1O[C@H](CO)[C@@H](O)[C@@H]1F | 22.4 | 8.45 | – | – | – | > 44 | < 10 | < 10 | > 10 | > 10 | 9.07 | – | –
15 | Nc1ncnc2c1c(-c1ccccc1)cn2[C@@H]1O[C@H](CO)[C@@H](O)[C@@H]1O | > 44 | > 44 | – | – | – | > 44 | < 10 | < 10 | – | – | – | – | –
16 | Nc1ncnc2c1c(-c1cccs1)cn2[C@@H]1O[C@H](CO)[C@@H](O)[C@@H]1O | 35.3 | 20.6 | – | – | – | > 44 | < 10 | < 10 | 13.5 | 5.38 | 4.25 | 12.2 | –
17 | Nc1ncnc2c1c(-c1ccsc1)cn2[C@@H]1O[C@H](CO)[C@@H](O)[C@@H]1O | 37.8 | 34 | – | – | – | > 44 | < 10 | < 10 | 13 | 7.03 | 3.1 | > 15 | –
18 | C#Cc1cn([C@@H]2O[C@H](CO)[C@@H](O)[C@@H]2O)c2ncnc(N)c12 | 1.54 | 1.75 | – | – | – | 17.4 | < 10 | < 10 | > 10 | 3.77 | > 10 | 9.86 | –
19 | Nc1ncnc2c1c(-c1ccsc1)cn2[C@H]1C[C@H](O)[C@@H](CO)O1 | 11.4 | 5.91 | – | – | – | > 44 | < 10 | < 10 | – | – | – | – | –

More lines, in order of falling EC50 (Hepatitis C virus [3]), values ahead:

Row | EC50 (Hepatitis C virus [1]) [µM] | EC50 (Hepatitis C virus [3]) [µM] | GI50 (HCT-116) [µM] | GI50 (NCI-H23) [µM] | GI50 (DU-145) [µM] | SMILES | CC50 at 72 h [2] [µM] | selectivity ratio [4] | selectivity ratio [5] | IC50 (HL-60) [µM] | IC50 [6] [µM] | IC50 (CCRF-CEM) [µM] | IC50 (HepG2) [µM] | GI50 [7] [µM]
20 | 4.91 | 5.31 | – | – | – | C[C@@]1(O)[C@H](O)[C@@H](CO)O[C@H]1n1cc(-c2ccc3ccccc3c2)c2c(N)ncnc21 | 20.1 | < 10 | < 10 | > 10 | > 10 | 3.95 | – | –
21 | 24 | 5.26 | – | – | – | Nc1ncnc2c1c(-c1ccoc1)cn2[C@H]1C[C@H](O)[C@@H](CO)O1 | > 44 | < 10 | < 10 | – | – | – | – | –
22 | 7.58 | 5.16 | – | – | – | Nc1ncnc2c1c(-c1cccs1)cn2[C@H]1C[C@H](O)[C@@H](CO)O1 | > 44 | < 10 | < 10 | – | – | – | – | –
23 | 11.1 | 4.16 | – | – | – | Nc1ncnc2c1c(-c1ccco1)cn2[C@H]1C[C@H](O)[C@@H](CO)O1 | > 44 | < 10 | < 10 | – | – | – | – | –
24 | 2.8 | 4.07 | – | – | – | Nc1ncnc2c1c(-c1cccs1)cn2[C@@H]1O[C@H](CO)[C@@H](O)[C@@H]1F | 42.9 | < 10 | < 10 | > 10 | 5.6 | 7.5 | > 10 | –
25 | 3.41 | 3.02 | – | – | – | Nc1ncnc2c1c(-c1ccco1)cn2[C@@H]1O[C@H](CO)[C@@H](O)[C@@H]1O | > 44 | < 10 | < 10 | > 10 | 7.62 | 6.64 | 6.62 | –
26 | 1.39 | 1.39 | – | – | – | Nc1ncnc2c1c(I)cn2[C@@H]1O[C@H](CO)[C@@H](O)[C@@H]1O | 9.97 | < 10 | < 10 | 6.44 | 3.19 | 7.02 | 6.12 | –
27 | 1.83 | 0.92 | 7.64 | 5.36 | 9.41 | Nc1ncnc2c1c(-c1cnn[nH]1)cn2[C@@H]1O[C@H](CO)[C@@H](O)[C@@H]1F | 10.9 | < 10 | < 10 | > 10 | 6.66 | 3.45 | – | 1.82
28 | 0.37 | 0.38 | 6.65 | 0.79 | 3.38 | C[C@@]1(O)[C@H](O)[C@@H](CO)O[C@H]1n1cc(I)c2c(N)ncnc21 | 19.8 | 65 | 65 | > 10 | 7.5 | 4.38 | – | 4.39
29 | 0.36 | 0.36 | 0.108 | 0.048 | 0.002 | C#Cc1cn([C@@H]2O[C@H](CO)[C@@H](O)[C@@H]2F)c2ncnc(N)c12 | 2.68 | < 10 | < 10 | 0.2 | 0.22 | 0.18 | – | 0.065
